Activity calls are given as the source filed them.
How the values were obtained:
Mus musculus [1] = organism: Mus musculus; test: Protective index, ratio of TD50 for C57B/6 mouse by rotarod test to ED50 for C57B/6 mouse by MES test; assay type: functional
Mus musculus [2] = test: Anticonvulsant activity against MES-induced seizure in ip dosed C57B/6 mouse by MES test; assay type: functional; details: C57B/6, ip
Procedure, shortened: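 Mice, groups of 10, given a range of intraperitoneal doses until at least three points fell within 10–90% protection. MES was tested 30 min after dosing, with current applied via corneal electrodes for 0.2 s. Protection was defined as abolition of the hind-leg tonic maximal extension.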

[3] = Neurotoxicity in ip dosed C57B/6 mouse after 30 mins by rotarod test; assay type: toxicity, organism-based; details: in vivo
Procedure, shortened: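 Mice, groups of 10, given a range of ip doses to define 10–90% minimal neurotoxicity. At 30 min after dosing, each mouse was placed on a 1-in. knurled rod rotating at 6 rpm for 1 min. Neurotoxicity meant failure to keep equilibrium in each of three trials.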

Mus musculus [4] = organism: Mus musculus; test: Anticonvulsant activity against isoniazid-induced seizure in C57B/6 mouse; assay type: functional
Procedure, shortened: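 Isoniazid was given ip at 250 mg/kg, a dose set by a dose–percent effect curve to convulse 100% of animals. Test compounds were given beforehand. ED50 was the dose protecting 50% of animals from tonic convulsions.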

Mus musculus [5] = test: Anticonvulsant activity against strychnine-induced seizure in C57B/6 mouse at 300 mg/kg; assay type: functional, organism-based; design: dose 300 mg/kg
Procedure, shortened: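 Strychnine chlorhydrate in saline (1.2 mg/mL, 1 mL/kg) was given sc as a 100%-convulsant dose after compound pretreatment, with the compound tested at 300 mg/kg. Mice were housed individually and observed for 30 min, recording seizure onset time, number of tonic seizures and lethality.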

Mus musculus [6] = organism: Mus musculus; test: Anticonvulsant activity against 3-mercaptopropionic acid-induced seizure in C57B/6 mouse; assay type: functional
Procedure, shortened: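 3-Mercaptopropionic acid 40 mg/kg in saline was injected sc 1 h after test treatment. Convulsion latency and duration, plus lethality latency and percentage, were recorded over 1 h. ED50 was the dose preventing tonic convulsions in 50% of treated animals.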

Mus musculus [7] = organism: Mus musculus; test: Anticonvulsant activity against thiosemicarbazide-induced seizure in C57B/6 mouse; assay type: functional
Procedure, shortened: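 Thiosemicarbazide 50 mg/kg ip, a fully convulsant dose, was given 1 h after test treatment. Latency and duration of convulsions, plus lethality latency and percentage, were recorded over 2 h 30 min. ED50 was the dose preventing tonic convulsions in 50% of treated animals.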

Mus musculus [8] = organism: Mus musculus; test: Anticonvulsant activity against pentylenetetrazole-induced seizure in C57B/6 mouse; assay type: functional
Procedure, shortened: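 Pentylenetetrazole 85 mg/kg sc, a dose giving 100% convulsions, was given 30 min after test treatment. Latency and duration of convulsions, plus latency and percentage of lethality, were recorded over the following 1 h. ED50 was the dose preventing tonic convulsions in 50% of treated animals.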

| Structure (SMILES) | Ratio TD50/ED50 (Mus musculus [1]) | ED50 (Mus musculus [2]) | TD50 at 0.5 h [3] | ED50 (Mus musculus [4]) | Activity (Mus musculus [5]) | ED50 (Mus musculus [6]) | ED50 (Mus musculus [7]) | ED50 (Mus musculus [8]) |
| --- | --- | --- | --- | --- | --- | --- | --- | --- |
| CCc1nncn1-c1ccc(OCc2cccc(F)c2)cc1 | 4 | 22.8 mg/kg | 91.2 mg/kg | – | – | – | – | – |
| CCc1nncn1-c1ccc(OCc2ccccc2Cl)cc1 | 5.8 | 13.2 mg/kg | 76.1 mg/kg | – | – | – | – | – |
| CCc1nncn1-c1ccc(OCc2ccc(Cl)cc2)cc1 | 10.4 | 19.7 mg/kg | 137 mg/kg | – | – | – | – | – |
| CCCCCCCCOc1ccc(-n2cnnc2CC)cc1 | 9.3 | 8.8 mg/kg | 82.2 mg/kg | 38.1 mg/kg | inactive | 22.8 mg/kg | 31.7 mg/kg | 26.4 mg/kg |
| CCCCCCCCCCCCOc1ccc(-n2cnnc2CC)cc1 | – | > 100 mg/kg | – | – | – | – | – | – |
| c1ccc(COc2ccc3c(c2)CCc2nncn2-3)cc1 | 3.5 | 17.3 mg/kg | 61.4 mg/kg | – | – | – | – | – |
| CCc1nncn1-c1ccc(OCc2ccc(F)cc2)cc1 | 4 | 22.8 mg/kg | 91.3 mg/kg | – | – | – | – | – |
| CCCCCCOc1ccc2c(c1)CCc1nncn1-2 | 2.2 | 13.5 mg/kg | 30.3 mg/kg | – | – | – | – | – |
| CCCCCCCOc1ccc(-n2cnnc2CC)cc1 | 5.5 | 8.3 mg/kg | 45.6 mg/kg | – | – | – | – | – |
| CCCOc1ccc(-n2cnnc2CC)cc1 | – | > 100 mg/kg | – | – | – | – | – | – |
| CCCCCCOc1ccc(-n2cnnc2CC)cc1 | 4.7 | 13.2 mg/kg | 62.1 mg/kg | – | – | – | – | – |
| CCc1nncn1-c1ccc(OCc2ccccc2F)cc1 | 2.9 | 21.2 mg/kg | 61.5 mg/kg | – | – | – | – | – |
| Cc1ccc(COc2ccc3c(c2)CCc2nncn2-3)cc1 | 3.2 | 20.5 mg/kg | 65.8 mg/kg | – | – | – | – | – |
| CCOc1ccc(-n2cnnc2CC)cc1 | – | > 100 mg/kg | – | – | – | – | – | – |
| CCc1nncn1-c1ccc(OCc2ccccc2)cc1 | 4.9 | 20.8 mg/kg | 102 mg/kg | – | – | – | – | – |
| CCc1nncn1-c1ccc(OCc2c(Cl)cccc2Cl)cc1 | 8.3 | 15.8 mg/kg | 132 mg/kg | – | – | – | – | – |
| CCc1nncn1-c1ccc(OCc2ccc(C)cc2)cc1 | 4 | 25.5 mg/kg | 101 mg/kg | – | – | – | – | – |
| Fc1ccc(COc2ccc3c(c2)CCc2nncn2-3)cc1 | 4.6 | 11.8 mg/kg | 54.5 mg/kg | – | – | – | – | – |
| CCc1nncn1-c1ccc(OCc2c(F)cccc2F)cc1 | 6.9 | 15.8 mg/kg | 109 mg/kg | – | – | – | – | – |
| CCc1nncn1-c1ccc(OCc2cccc(Cl)c2)cc1 | 4 | 27.4 mg/kg | 110 mg/kg | – | – | – | – | – |
| CCc1nncn1-c1ccc(OCc2ccc(OC)cc2)cc1 | 8.3 | 15.8 mg/kg | 132 mg/kg | – | – | – | – | – |
| CCCCOc1ccc(-n2cnnc2CC)cc1 | – | > 100 mg/kg | – | – | – | – | – | – |
| CCc1nncn1-c1ccc(OCc2ccc3c(c2)OCO3)cc1 | 9.4 | 20.1 mg/kg | 189 mg/kg | – | – | – | – | – |

— ChEMBL document CHEMBL1137442, “Synthesis and anticonvulsant evaluation of 4-(4-alkoxylphenyl)-3-ethyl-4H-1,2,4-triazoles as open-chain analogues of 7-alkoxyl-4,5-dihydro[1,2,4]triazolo[4,3-a]quinolines” (Bioorg Med Chem, 2007)
